Measurements from paper PMC3940414 (Journal of Medicinal Chemistry, 2014).
“Also recorded” adds a separate entry of the source. Like-named read-outs stand apart in the source and are kept apart here.

Key:
[1] = biological target: T1, rFAAH (Rattus norvegicus, UniProt P97612); type: biochemical
T1 sequence (P97612 30-579 limits assumed): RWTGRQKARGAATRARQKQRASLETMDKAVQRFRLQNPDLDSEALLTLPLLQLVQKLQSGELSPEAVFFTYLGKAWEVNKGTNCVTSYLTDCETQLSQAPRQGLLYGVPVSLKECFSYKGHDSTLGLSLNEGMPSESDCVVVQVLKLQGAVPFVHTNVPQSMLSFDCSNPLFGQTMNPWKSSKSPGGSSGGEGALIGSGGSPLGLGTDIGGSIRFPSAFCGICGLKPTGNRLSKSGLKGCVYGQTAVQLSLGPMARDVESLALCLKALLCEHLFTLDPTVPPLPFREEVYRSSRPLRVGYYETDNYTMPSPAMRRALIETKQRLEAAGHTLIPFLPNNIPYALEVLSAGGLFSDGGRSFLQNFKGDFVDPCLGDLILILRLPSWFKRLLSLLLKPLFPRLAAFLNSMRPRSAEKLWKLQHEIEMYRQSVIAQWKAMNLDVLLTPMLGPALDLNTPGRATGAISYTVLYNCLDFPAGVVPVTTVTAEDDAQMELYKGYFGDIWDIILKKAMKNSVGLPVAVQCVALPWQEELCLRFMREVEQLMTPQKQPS

[2] = biological target: T1, rFAAH; experiment: Lineweaver–Burk kinetic analysis; type: biochemical; settings: after 3 h preincubation with the enzyme
[3] = biological target: T2, purified recombinant rat FAAH (Rattus norvegicus, UniProt P97612); experiment: Reversibility of FAAH inhibition by dialysis dilution; type: biochemical; settings: 3 h preincubation 22 °C, then dialysis 4 °C, 18 h, 370-fold, pH 9
T2 sequence (P97612 30-579 limits assumed): T1 sequence (P97612 30-579 limits assumed)
Method in brief: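 Purified recombinant rat FAAH (E. coli-expressed) in pH 9.0 Tris/EDTA/glycerol/Triton X-100/Hepes buffer, preincubated 3 h at 22 °C with test compound (final 80, 100 or 150 nM) or DMSO. Triplicate pre-dialysis activity assay, then dialysis (10 000 MW cutoff) against PBS, 4 °C, 18 h, stirred. Post-dialysis activity assayed in triplicate and expressed as % of DMSO control.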

[4] = tested on: lipid amides in the brain; settings: mice, i.p.; cited from earlier work
[5] = tested on: cannabinoid CB1 receptor; settings: background statement, ref not given; cited from earlier work
[6] = tested on: cannabinoid CB2 receptor; settings: background statement, ref not given; cited from earlier work
[7] = tested on: vanilloid (TRP) receptors; settings: background statement, ref not given; cited from earlier work
[8] = tested on: common P450 metabolism enzymes; settings: background statement, ref not given; cited from earlier work
[9] = tested on: human ether-a-go-go related gene product (hERG); settings: background statement, ref not given; cited from earlier work
[10] = tested on: analgesia; settings: cited from earlier work
[11] = Recovery of thioesters from assay buffer and enzymatic assays; type: physicochemical; settings: for recovery from the assay buffer: 6 h
[12] = tested on: endogenous brain levels of FAAH substrates (AEA, OEA, PEA); experiment: Brain lipid levels after i.p. inhibitor administration; type: in vivo; settings: mice, 3 h post i.p. 30 mg/kg, relative to reversible inhibitor 2
[13] = tested on: neuropathic pain; settings: cited from earlier work
[14] = enzyme–inhibitor preincubation 0–6 h

SMILES	time-dependent change of inhibition potency (in words) [1, 14]	mode of inhibition (Lineweaver–Burk) [2]	recovery of enzyme activity after dialysis dilution [3]	increase of brain anandamide levels over that of 2 [12]	further results
O=C(CCCCCCc1ccccc1)c1ncc(-c2ccccn2)o1 [compound 2]	does not display time-dependent inhibition	reversible, competitive	restored full enzyme activity; also recorded: nearly full recovery of enzyme activity	–	duration of elevation of brain lipid amides [4]: 2 to 3 h; binding to CB1 receptor [5]: does not bind; binding to CB2 receptor [6]: does not bind; binding to vanilloid (TRP) receptors [7]: does not bind; inhibition of common P450 metabolism enzymes [8]: does not significantly inhibit; inhibition of hERG [9]: does not significantly inhibit; analgesic effect [10]: induces analgesia
N#Cc1ccc(-c2cnc(C(=O)CCCCCCc3ccccc3)o2)nc1 [compound 7]	–	–	–	–	time-dependent change of inhibition potency (in words) [1]: did not display time-dependent increases in potency
COC(=N)c1ccc(-c2cnc(C(=O)CCCCCCc3ccccc3)o2)nc1 [compound 8]	–	–	–	–	time-dependent change of inhibition potency (in words) [1]: did not display time-dependent increases in potency
O=C(CCCCCCc1ccccc1)c1ncc(-c2ccc(CBr)cn2)o1 [compound 11]	most pronounced time-dependent increase in potency	noncompetitive	failing to restore FAAH activity; also recorded: little or no recovery of enzyme activity	approximately 2 fold	duration of elevation of brain lipid amides [4]: > 6 h; time of peak brain lipid amide levels [4]: 1.5 to 3 h; activity in a mouse model of neuropathic pain [13]: long acting in vivo activity
COC(=N)Cc1ccc(-c2cnc(C(=O)CCCCCCc3ccccc3)o2)nc1 [compound 17]	did exhibit increases in potency	noncompetitive	do not appear to be even slowly reversible	–	–
CCOC(=O)/C=C/c1ccc(-c2cnc(C(=O)CCCCCCc3ccccc3)o2)nc1 [compound 18]	–	mixed kinetics	did not restore enzyme activity	–	–
N#C/C=C/c1ccc(-c2cnc(C(=O)CCCCCCc3ccccc3)o2)nc1 [compound 19]	–	mixed kinetics	did not restore enzyme activity	–	–
CCOS(=O)(=O)/C=C/c1ccc(-c2cnc(C(=O)CCCCCCc3ccccc3)o2)nc1 [compound 20]	–	noncompetitive	–	approximately 2 fold	–
CS(=O)(=O)/C=C/c1ccc(-c2cnc(C(=O)CCCCCCc3ccccc3)o2)nc1 [compound 21]	–	noncompetitive	–	approximately 2 fold	–
C[S+]([O-])/C=C/c1ccc(-c2cnc(C(=O)CCCCCCc3ccccc3)o2)nc1 (stereo not shown) [compound 22]	–	noncompetitive	–	approximately 2 fold	–
CSC(=O)CCCCc1cnc(C(=O)CCCCCCc2ccccc2)o1 [compound 25]	–	reversible, competitive	–	–	recovery from the assay buffer [11]: recovered unchanged

Further lines, with some results ahead:

time-dependent change of inhibition potency (in words) [1, 14]	mode of inhibition (Lineweaver–Burk) [2]	SMILES	recovery of enzyme activity after dialysis dilution [3]	increase of brain anandamide levels over that of 2 [12]	further results
–	reversible, competitive	COC(=O)c1ccc(-c2cnc(C(=O)CCCCCCc3ccccc3)o2)nc1 [compound 3]	–	–	–
–	reversible, competitive	CSC(=O)c1ccc(-c2cnc(C(=O)CCCCCCc3ccccc3)o2)nc1 [compound 5]	–	–	time-dependent change of inhibition potency (in words) [1]: did not exhibit this time-dependent increase; recovery from the assay buffer [11]: recovered unchanged; recovery from enzymatic assays ([11]; enzymatic assays): recovered unchanged
insensitive to preincubation	–	O=C(CCCCCCc1ccccc1)c1ncc(-c2ccc(CCl)cn2)o1 [compound 12]	–	–	–
did exhibit increases in potency	noncompetitive	N#CCc1ccc(-c2cnc(C(=O)CCCCCCc3ccccc3)o2)nc1 [compound 14]	failing to restore FAAH activity; also recorded: little or no recovery of enzyme activity	approximately 2 fold	duration of elevation of brain lipid amides [4]: > 6 h; time of peak brain lipid amide levels [4]: 1.5 to 3 h; activity in a mouse model of neuropathic pain [13]: long acting in vivo activity
–	reversible, competitive	CSC(=O)Cc1ccc(-c2cnc(C(=O)CCCCCCc3ccccc3)o2)nc1 [compound 16]	–	–	time-dependent change of inhibition potency (in words) [1]: did not exhibit this time-dependent increase
